Experimental data taken from publication PMC7323835 (American Journal of Clinical Oncology, 2020).

Columns and labels:
[1] = tested on: rats; assay: GLP 28-day toxicology study in rats; format: in vivo, rat; details: highest dose tested in rats, 28-day GLP
[2] = tested on: advanced solid tumors; assay: Tumor response; format: in vivo, human
Procedure, shortened: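 Patients with previously treated advanced solid tumours were enrolled in an open-label 3+3 escalation. The test compound was given as an oral liquid (100 mg/mL in lecithin/propylene glycol/PEG/TPGS vehicle) once daily, ≥2 h from meals, in 28-day cycles. CT/MRI was scored by RECIST v1.1 (CR/PR/SD/PD) every 8 weeks (±7 d) until progression, discontinuation or consent withdrawal. SD duration was counted in cycles.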

[3] = Plasma pharmacokinetics of SLC-0111 after single and repeated dosing; format: in vivo, human; details: for AUC(0-t) / Tmax: human, plasma, oral; for AUC(0-t): AUC(0-24), Day 1, mean; for Tmax: range of cohort means
[4] = tested on: patients with previously treated, advanced solid tumors; assay: Phase 1 dose escalation study: safety and tolerability; format: in vivo, human

NS(=O)(=O)c1ccc(NC(=O)Nc2ccc(F)cc2)cc1 [SLC-0111, 4-[(4-fluorophenyl)carbamoyl]amino-benzene sulfonamide]
Severe toxic dose in 10% (STD10) of treated rodents [1]: 500 mg/kg/day
Objective responses ([2]; all cohorts): no objective responses were observed
Stable disease maintained, number of 28-day cycles ([2]; cohort 1 (500 mg), one patient with sarcoma of spine): 10 cycles
Stable disease up to cycle ([2]; cohort 3 (2000 mg), one patient with colorectal cancer): ≤ 7
Prolonged stable disease (SD), duration ([2]; observed in 2 patients): > 24 weeks
Day 28/Day 1 AUC(0-24) ratio ([3]; 500 mg/d): 2.01±0.879
Day 28/Day 1 Cmax±SD ratio ([3]; 500 mg/d): 1.32±0.298
Day 28/Day 1 AUC(0-24) ratio ([3]; 1000 mg/d): 1.47±1.42
Day 28/Day 1 Cmax±SD ratio ([3]; 1000 mg/d): 1.17±1.02
Day 28/Day 1 AUC(0-24) ratio ([3]; 2000 mg/d): 2.18±0.247
Day 28/Day 1 Cmax±SD ratio ([3]; 2000 mg/d): 3.70±4.30
Dose proportionality of exposure (in words) ([3]; Cmax and AUC(0-24), days 1 and 28, 500-2000 mg): generally dose proportional
AUC(0-t) ([3]; 500 mg, 500 mg, N=3): 33000 ng·h/mL
AUC(0-t) ([3]; 1000 mg, 1000 mg, N=3): 70000 ng·h/mL
AUC(0-t) ([3]; 2000 mg, 2000 mg, N=2): 94000 ng·h/mL
Tmax ([3]; Day 1, 500-2000 mg cohorts): 2.46 to 6.05 h
Tmax ([3]; Day 28, 500-2000 mg cohorts): 2.61 to 5.02 h
Dose-limiting toxicities (in words) ([4]; 500, 1000 and 2000 mg, cycle 1, 10 evaluable patients): No protocol defined DLTs were observed
Hypophosphatemia, Grade of the grade 3-4 events (CTCAE) ([4]; Cohort 1 (500 mg)): 3
Fatigue, Grade of the grade 3-4 events (CTCAE) ([4]; Cohort 2 (1000 mg)): 3
Pulmonary embolism (SAE), Grade (CTCAE) ([4]; Cohort 2 (1000 mg)): 3
Alanine Transaminase, Grade of the grade 3-4 events (CTCAE) ([4]; Cohort 3 (2000 mg)): 3
Clostridium entercolitis (SAE), Grade (CTCAE) ([4]; Cohort 3 (2000 mg)): 3
Fatigue, Grade of the grade 3-4 events (CTCAE) ([4]; Cohort 3 (2000 mg)): 3
Hepatobiliary disorder (SAE), Grade (CTCAE) ([4]; Cohort 3 (2000 mg)): 3
Hypophosphatemia, Grade of the grade 3-4 events (CTCAE) ([4]; Cohort 3 (2000 mg)): 3
Total treatment emergent AEs reported over the course of the study ([4]; all cohorts, 17 patients): 184
Treatment emergent AEs considered related to SLC-0111 ([4]; all cohorts, 17 patients): 91
SAEs recorded across the entire study group ([4]; all cohorts, only hepatobiliary disorder drug related): Three
Tolerability (in words) ([4]; doses of 1000 mg daily or below): generally well tolerated
Maximum tolerated dose ([4]; doses up to 2000 mg daily): not established
Recommended phase II dose (RP2D) ([4]; oral liquid formulation, once daily): 1000 mg/day
